According to ChEMBL document CHEMBL1141421, “Chemical transformation and biological activities of ambrein, a major product of ambergris from Physeter macrocephalus (sperm whale)” (J Nat Prod, 2007):
In brackets after ≈: the same amount, converted by molar mass.

What was measured:
[1] = Cytotoxicity against human A549 cells by MTT assay; assay type: cell-based; conditions: read-out: ED50 (the source's name)
Method in brief: (§1)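 MTT read-out on human tumour cells: Hepa59T/VGH liver carcinoma, WiDr colon adenocarcinoma, A-549 lung carcinoma and MCF-7 breast adenocarcinoma. ED50 taken as the sample concentration giving 50% lower absorbance than untreated cells.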

[2] = Cytotoxicity against human WiDr cells by MTT assay; assay type: cell-based; conditions: read-out: ED50 (the source's name); method in brief: as §1
[3] = Cytotoxicity against human MCF7 cells by MTT assay; assay type: cell-based; conditions: read-out: ED50 (the source's name); method in brief: as §1
[4] = Cytotoxicity against human hepa59T/VGH cells by MTT assay; assay type: cell-based, Hepa 59T/VGH; conditions: read-out: ED50 (the source's name); method in brief: as §1
[5] = Antiinflammatory activity assessed as inhibition of fMLP-induced elastase release in human neutrophils at 10 ug/mL relative to control; assay type: functional, cell-based, Neutrophil
Method in brief: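 Neutrophils (6 × 10⁵/mL) supplemented with MeO-Suc-Ala-Ala-Pro-Val-p-nitroanilide (100 µM) elastase substrate, equilibrated 2 min at 37 °C, then exposed to test sample for 5 min. Stimulation with FMLP (100 nM)/cytochalasin B (0.5 µg/mL); elastase release followed continuously as absorbance change at 405 nm. DMSO-treated cells served as the 100% reference.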

Structure (SMILES) | CC50 [1] | CC50 [2] | CC50 [3] | CC50 [4] | Elastase release (% of DMSO control) [5] | IC50 ([5]; Homo sapiens, Neutrophil)
C=C1CCCC(C)(C)[C@@H]1CCC(C)=O | > 10 µg/mL | > 10 µg/mL | > 10 µg/mL | > 10 µg/mL | – | –
C=C1CCCC(C)(C)[C@@H]1C[C@@H](O)/C(C)=C/CC[C@@H]1[C@@]2(C)CCCC(C)(C)[C@@H]2CC[C@@]1(C)O | > 10 µg/mL | > 10 µg/mL | > 10 µg/mL | > 10 µg/mL | 79.3% | –
C=C1CCCC(C)(C)[C@@H]1CC(=O)/C(C)=C/CC[C@@H]1[C@@]2(C)CCCC(C)(C)[C@@H]2CC[C@@]1(C)O | 5.3 µg/mL (≈ 12 µM) | 10 µg/mL (≈ 22.6 µM) | 8.5 µg/mL (≈ 19.2 µM) | 6.8 µg/mL (≈ 15.4 µM) | 95.1% | –
C=C1CCCC(C)(C)[C@@H]1CC[C@](C)(O)[C@@H]1CCC2[C@@](C)(CC[C@H]3C(C)(C)CCC[C@]23C)O1 (some centres undefined) | > 10 µg/mL | > 10 µg/mL | > 10 µg/mL | > 10 µg/mL | 81.3% | –
C=C1CCCC(C)(C)[C@@H]1C[C@H](OC(=O)c1ccccc1)/C(C)=C/CC[C@@H]1[C@@]2(C)CCCC(C)(C)[C@@H]2CC[C@@]1(C)O | > 10 µg/mL | > 10 µg/mL | > 10 µg/mL | > 10 µg/mL | 115.5% | –
O=c1c(-c2ccc(O)cc2)coc2cc(O)cc(O)c12 [GENISTEIN] | – | – | – | – | 51.6% | –
C=C1CCCC(C)(C)[C@@H]1C[C@@H](OC(=O)c1ccccc1)/C(C)=C/CC[C@@H]1[C@@]2(C)CCCC(C)(C)[C@@H]2CC[C@@]1(C)O | > 10 µg/mL | > 10 µg/mL | > 10 µg/mL | > 10 µg/mL | 85.6% | –
C=C1CCCC(C)(C)[C@@H]1CC/C(=C\CC[C@@H]1[C@@]2(C)CCCC(C)(C)[C@@H]2CC[C@@]1(C)O)CO | > 10 µg/mL | > 10 µg/mL | > 10 µg/mL | > 10 µg/mL | 74.4% | –
C=C1CCCC(C)(C)[C@@H]1CC/C(C)=C/CC[C@@H]1[C@@]2(C)CCCC(C)(C)[C@@H]2CC[C@@]1(C)O [AMBREIN] | > 10 µg/mL | > 10 µg/mL | > 10 µg/mL | > 10 µg/mL | – | 4.6 µg/mL (≈ 10.7 µM)
C=C1CCCC(C)(C)[C@@H]1C[C@H](O)/C(C)=C/CC[C@@H]1[C@@]2(C)CCCC(C)(C)[C@@H]2CC[C@@]1(C)O | 6.4 µg/mL (≈ 14.4 µM) | 7.8 µg/mL (≈ 17.5 µM) | 4 µg/mL (≈ 8.99 µM) | 5.7 µg/mL (≈ 12.8 µM) | 132.7% | –
C=C1CCCC(C)(C)[C@@H]1CC/C(=C/CC[C@@H]1[C@@]2(C)CCCC(C)(C)[C@@H]2CC[C@@]1(C)O)COC(=O)c1ccccc1 | > 10 µg/mL | > 10 µg/mL | > 10 µg/mL | > 10 µg/mL | 75.6% | –
C=C1CCCC(C)(C)[C@@H]1C[C@@H]1O[C@]2(C)CC[C@H]3C(C)(C)CCC[C@]3(C)[C@H]2CC/C=C\1C | > 10 µg/mL | > 10 µg/mL | > 10 µg/mL | > 10 µg/mL | 82% | –
COc1cccc2c1C(=O)c1c(O)c3c(c(O)c1C2=O)C[C@@](O)(C(=O)CO)C[C@@H]3O[C@H]1C[C@H](N)[C@H](O)[C@H](C)O1 [DOXORUBICIN] | 0.21 µg/mL (≈ 0.386 µM) | 0.12 µg/mL (≈ 0.221 µM) | 0.12 µg/mL (≈ 0.221 µM) | 0.11 µg/mL (≈ 0.202 µM) | – | –
C=C1CCCC(C)(C)[C@@H]1C/C=C(\C)[C@H]1CC[C@@H]2[C@@]3(C)CCCC(C)(C)[C@@H]3CC[C@@]2(C)O1 | > 10 µg/mL | > 10 µg/mL | > 10 µg/mL | > 10 µg/mL | 92.2% | –
